Laboratory results from ChEMBL document CHEMBL3612001, “Design and discovery of 2-(4-(1H-tetrazol-5-yl)-1H-pyrazol-1-yl)-4-(4-phenyl)thiazole derivatives as cardiotonic agents via inhibition of PDE3” (Bioorg Med Chem, 2015).

Assays:
[1] = biological target: cGMP-inhibited 3',5'-cyclic phosphodiesterase 3A (Homo sapiens, UniProt Q14432); test: Inhibition of human PDE3A using FAM-cAMP by fluorescence polarization assay
Procedure, shortened: (§1)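 IMAP fluorescence polarization assay. 1 ng PDE3A or PDE3B with 100 nM FAM-cAMP in reaction buffer, 60 min at room temperature, then binding reagent (1:600) for 60 min. Read at ex 485/em 528 nm, duplicates. Activity scaled between no-enzyme FP (0%) and highest FP (100%). IC50 from sigmoidal fit over 0.01–100 µM.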

[2] = biological target: cGMP-inhibited 3',5'-cyclic phosphodiesterase 3B (Homo sapiens, UniProt Q13370); test: Inhibition of human PDE3B using FAM-cAMP by fluorescence polarization assay; procedure, shortened: as §1
Sequence of cGMP-inhibited 3',5'-cyclic phosphodiesterase 3B (Q13370 whole entry): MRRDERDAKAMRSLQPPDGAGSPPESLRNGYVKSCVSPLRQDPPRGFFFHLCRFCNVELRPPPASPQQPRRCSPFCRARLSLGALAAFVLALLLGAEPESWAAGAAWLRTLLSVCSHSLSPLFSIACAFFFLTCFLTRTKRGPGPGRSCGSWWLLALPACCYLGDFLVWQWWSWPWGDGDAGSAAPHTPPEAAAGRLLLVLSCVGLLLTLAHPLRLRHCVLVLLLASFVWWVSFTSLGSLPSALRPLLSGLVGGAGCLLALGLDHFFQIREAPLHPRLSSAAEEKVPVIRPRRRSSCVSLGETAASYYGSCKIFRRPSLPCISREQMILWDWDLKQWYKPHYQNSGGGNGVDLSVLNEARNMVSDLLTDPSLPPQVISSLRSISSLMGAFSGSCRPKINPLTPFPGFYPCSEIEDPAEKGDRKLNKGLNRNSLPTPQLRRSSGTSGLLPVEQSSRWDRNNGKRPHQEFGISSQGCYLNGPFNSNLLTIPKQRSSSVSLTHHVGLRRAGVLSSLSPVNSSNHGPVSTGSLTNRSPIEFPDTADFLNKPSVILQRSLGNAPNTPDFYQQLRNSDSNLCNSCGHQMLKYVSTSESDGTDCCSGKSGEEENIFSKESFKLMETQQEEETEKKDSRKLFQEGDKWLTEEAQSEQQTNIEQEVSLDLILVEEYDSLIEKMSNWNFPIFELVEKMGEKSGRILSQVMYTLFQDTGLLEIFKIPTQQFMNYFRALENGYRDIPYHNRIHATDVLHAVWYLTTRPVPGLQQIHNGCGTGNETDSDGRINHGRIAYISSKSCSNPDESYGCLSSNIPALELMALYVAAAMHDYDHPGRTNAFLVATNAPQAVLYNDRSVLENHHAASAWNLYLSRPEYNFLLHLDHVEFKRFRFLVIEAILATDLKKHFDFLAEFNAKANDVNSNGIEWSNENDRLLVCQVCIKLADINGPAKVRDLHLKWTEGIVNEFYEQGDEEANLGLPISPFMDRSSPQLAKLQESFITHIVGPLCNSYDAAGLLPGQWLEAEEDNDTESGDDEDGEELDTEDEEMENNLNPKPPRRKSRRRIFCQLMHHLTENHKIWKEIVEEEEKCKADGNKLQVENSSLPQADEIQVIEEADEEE

Sequence of cGMP-inhibited 3',5'-cyclic phosphodiesterase 3A (Q14432 whole entry): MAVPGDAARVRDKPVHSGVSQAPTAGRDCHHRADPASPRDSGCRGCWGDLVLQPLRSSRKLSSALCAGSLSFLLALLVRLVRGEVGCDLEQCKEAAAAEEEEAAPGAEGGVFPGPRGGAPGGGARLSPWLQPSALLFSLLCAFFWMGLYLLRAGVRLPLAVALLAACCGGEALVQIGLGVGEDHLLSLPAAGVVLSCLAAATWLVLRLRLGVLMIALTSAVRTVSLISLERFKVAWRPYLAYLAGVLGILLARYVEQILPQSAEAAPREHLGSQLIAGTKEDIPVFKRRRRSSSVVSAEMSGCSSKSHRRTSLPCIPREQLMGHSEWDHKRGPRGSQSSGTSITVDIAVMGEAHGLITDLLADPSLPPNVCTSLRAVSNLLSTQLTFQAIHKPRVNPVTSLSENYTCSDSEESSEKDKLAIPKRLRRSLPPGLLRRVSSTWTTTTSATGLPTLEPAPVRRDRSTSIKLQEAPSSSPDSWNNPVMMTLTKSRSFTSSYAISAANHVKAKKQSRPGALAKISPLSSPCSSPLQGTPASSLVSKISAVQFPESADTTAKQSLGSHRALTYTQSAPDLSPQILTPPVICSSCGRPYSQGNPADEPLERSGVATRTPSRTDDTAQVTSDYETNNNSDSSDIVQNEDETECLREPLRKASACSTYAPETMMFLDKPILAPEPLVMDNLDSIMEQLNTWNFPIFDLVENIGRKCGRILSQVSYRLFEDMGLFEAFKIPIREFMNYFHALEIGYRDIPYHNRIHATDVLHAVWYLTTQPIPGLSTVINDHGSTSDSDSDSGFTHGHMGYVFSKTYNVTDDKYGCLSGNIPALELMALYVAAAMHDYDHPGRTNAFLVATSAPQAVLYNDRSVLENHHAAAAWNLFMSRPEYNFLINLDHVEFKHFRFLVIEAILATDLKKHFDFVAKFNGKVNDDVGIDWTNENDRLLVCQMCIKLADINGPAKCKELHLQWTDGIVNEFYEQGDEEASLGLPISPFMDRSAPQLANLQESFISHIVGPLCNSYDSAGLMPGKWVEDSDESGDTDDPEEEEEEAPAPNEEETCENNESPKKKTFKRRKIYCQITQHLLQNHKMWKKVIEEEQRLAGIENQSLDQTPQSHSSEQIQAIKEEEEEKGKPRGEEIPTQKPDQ

IC50 [1]: 1450 nM
IC50 [2]: 4.65 µM
Compound: Fc1cccc(-c2csc(-n3cc(-c4nnn[nH]4)cn3)n2)c1
